One test relates to L1210. The test is described as follows: Antiproliferative activity against mouse L1210 cells by microculture tetrazolium assay. The class given is functional, cell-based. The procedure, abridged:
(§1)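 Cells grown in RPMI 1640 with 10% fetal calf serum, 2 mM L-glutamine, penicillin/streptomycin and 10 mM HEPES (pH 7.4). Continuous exposure to graded compound concentrations for four doubling times. MTT (5 mg/mL) added, 4 h at 37 °C, formazan dissolved in DMSO, optical density read. IC50 is the concentration halving optical density relative to untreated controls.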

A short description of test [1]: Antiproliferative activity against human […] cells microculture tetrazolium assay. The class given is functional, cell-based. Summed up:
as §1

In test [2] the target is T1, Serine/threonine-protein kinase Chk1 (Homo sapiens) (UniProt O14757).
T1 sequence (whole entry): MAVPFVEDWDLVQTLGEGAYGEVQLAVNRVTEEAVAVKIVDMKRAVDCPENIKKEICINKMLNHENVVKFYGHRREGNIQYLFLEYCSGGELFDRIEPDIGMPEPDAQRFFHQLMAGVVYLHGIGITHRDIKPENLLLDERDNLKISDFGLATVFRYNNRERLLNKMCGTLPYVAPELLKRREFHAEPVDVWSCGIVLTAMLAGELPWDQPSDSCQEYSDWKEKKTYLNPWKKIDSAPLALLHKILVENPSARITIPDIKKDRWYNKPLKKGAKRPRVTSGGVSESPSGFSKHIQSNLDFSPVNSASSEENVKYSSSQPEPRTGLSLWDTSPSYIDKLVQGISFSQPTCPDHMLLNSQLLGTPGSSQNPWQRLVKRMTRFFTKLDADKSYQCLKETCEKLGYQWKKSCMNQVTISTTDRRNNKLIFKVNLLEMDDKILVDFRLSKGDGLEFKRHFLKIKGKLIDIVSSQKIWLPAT
The experiment in a line: Inhibition of human Chk1 at 10 uM. Summed up: (§2)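 Chk1, commercial or GST-Chk1 purified from baculovirus-infected Sf9 cell extracts. Percent inhibition measured at a single compound concentration; IC50 also determined.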

Another test deals with HT-29. The experiment in a line: Antiproliferative activity against human HT29 cells microculture tetrazolium assay. The class given is functional, cell-based. The procedure, abridged: as §1
Test [3] has as its target T2, Serine/threonine-protein kinase Chk1 (Homo sapiens, UniProt O14757).
T2 sequence (O14757 whole entry): T1 sequence (whole entry)
The test is described as follows: Inhibition of human Chk1. Summed up:
as §2

Test [4] has as its target Proto-oncogene tyrosine-protein kinase Src (Homo sapiens) (UniProt P12931). The experiment in a line: Inhibition of Src kinase at 10 uM. Summed up: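 Radiometric Src kinase assay. 20 min at 30 °C, stopped with 0.85% orthophosphoric acid, captured on phosphocellulose filter, washed with orthophosphoric acid, dried with acetone.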

The source made the active and inactive calls. No cut-off for these calls is given here.

Chain of Proto-oncogene tyrosine-protein kinase Src (Homo sapiens) (P12931 2-536 limits assumed): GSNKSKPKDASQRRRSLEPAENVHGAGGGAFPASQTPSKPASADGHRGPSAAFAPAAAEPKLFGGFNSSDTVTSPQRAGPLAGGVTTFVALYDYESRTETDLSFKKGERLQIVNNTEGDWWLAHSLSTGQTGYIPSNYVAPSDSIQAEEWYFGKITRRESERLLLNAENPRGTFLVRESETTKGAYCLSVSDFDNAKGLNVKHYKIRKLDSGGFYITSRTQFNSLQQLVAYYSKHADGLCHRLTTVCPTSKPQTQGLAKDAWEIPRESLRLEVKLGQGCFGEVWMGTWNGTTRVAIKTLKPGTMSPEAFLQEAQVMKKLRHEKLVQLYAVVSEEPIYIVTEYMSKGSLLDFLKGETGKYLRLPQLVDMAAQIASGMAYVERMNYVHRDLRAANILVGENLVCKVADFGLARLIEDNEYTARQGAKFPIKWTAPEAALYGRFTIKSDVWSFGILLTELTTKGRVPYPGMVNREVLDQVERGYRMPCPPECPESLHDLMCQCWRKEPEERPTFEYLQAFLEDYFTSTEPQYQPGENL

For orientation: IC50 means the point on the concentration scale where inhibition reaches its midpoint. Low values mean higher potency, high ones lower potency. As a reminder, the inhibition is how much of the control response was suppressed. In the case of `CCOC(=O)c1cc2c(c3[nH]c4ccccc4c13)C(=O)NC2=O`, the results for the IC50 (in the test with L1210; in test [1]; with HT-29) were 4.9 µM, 3.8 µM and 6.4 µM, respectively. In test [2], the inhibition was found to be 45.3%.
As for `CCOC(=O)c1cc2c(c3c1[nH]c1ccccc13)C(=O)N(CO)C2=O`, the IC50 stood at 5.5 µM in the test on L1210, 210 nM in test [3], 2.9 µM in test [1] and 3.9 µM in the test with HT-29. For the same compound, the inhibition in test [4] was 11.5%; in test [2] it was 72.4%.
Turning to `CCOC(=O)c1c2c(c3[nH]c4ccccc4c3c1O)C(=O)N(CO)C2=O`, the 50% inhibitory concentration (IC50) in the test on L1210 turned out to be 10.6 µM; in test [1], 11.5 µM; with HT-29 it was 31.7 µM. Moreover, in test [2], the outcome was inactive.
For the compound `CCOC(=O)c1c2c(c3[nH]c4ccccc4c3c1O)C(=O)NC2=O`, the IC50 with L1210 was found to be 57.5 µM; in test [1] it was 33.6 µM; with HT-29, 84.9 µM. In addition, the result in test [2] was inactive.
For `CCOC(=O)c1cc2c(c3c1[nH]c1ccccc13)C(=O)NC2=O`, the half-inhibitory concentration (IC50) in the test with L1210 is 5.8 µM; in test [3], above 5000 nM; in test [1] it was 2.3 µM; in the test on HT-29 it was 4 µM. In addition, the inhibition in test [2] amounted to 71.7%.
In the same order, the values of `O=C1NC(=O)c2c1c1c(c3c2[nH]c2ccccc23)CNC1=O` are 47 µM, 370 nM, 58.9 µM, above 100 µM and 71.7%.
For the compound `O=C1NC(=O)c2c1c1c3ccccc3[nH]c1n1cncc21` [ISOGRANULATIMIDE], in test [1], the IC50 is 13 µM.
As to `O=c1[nH]c(=O)c2c1c1[nH]c3ccccc3c1c1c(=O)oc(=O)c21`, the IC50 was found to be 11.9 µM in the test with L1210, 10.7 µM in test [1] and 33 µM with HT-29. In addition, in test [2], the result was inactive.
As for `O=C1NC(=O)c2c1cc(O)c1c2[nH]c2ccccc21`, the figures for the IC50 (with L1210; in test [1]; in the test on HT-29) were 54.4 µM, 34.4 µM and 46.7 µM, respectively. This compound returned an inhibition in test [2] of 11%.
For `O=C1NC(=O)c2c1c1c(c3c2[nH]c2ccccc23)C(=O)NC1`, the IC50 with L1210 turned out to be 45.8 µM; in test [3] it was 50 nM; in test [1] it was 10.2 µM; with HT-29 it was 8.2 µM. For the same compound, the inhibition in test [2] came to 85.4%.
On to `O=C1NC(=O)C2C1c1[nH]c3ccccc3c1C1C(=O)OC(=O)C12` (stereo unspecified), for which the IC50 in the test with L1210 was 5.7 µM; in the test on HT-29 it was 6.2 µM. The inhibition in test [2] worked out at 10.6%.
`O=C1NC(=O)c2c1c1[nH]cnc1c1[nH]c3ccccc3c21` [GRANULATIMIDE] returned an IC50 in test [1] of 6.1 µM.
